Measured values: ChEMBL document CHEMBL5230177, “Inactivation of myostatin by photooxygenation using functionalized d-peptides” (RSC Med Chem, 2023)
Active and inactive are the calls of the source. The calls are words filed in the database; no cut-off is given here.

What was measured:
[1] = biological target: Growth/differentiation factor 8 (Homo sapiens) (UniProt O14793); test: Photo-oxygenation of human recombinant Myostatin expressed in Escherichia coli cells assessed as oxygen adduct formation in myostatin peak fragment 79-90 at 3 uM measured after photoirradiation for 30 mins using LED by MALDI-TOF-MS analysis
In short: (§1)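 Myostatin stock (8 μM in 1 mM HCl) diluted to 1 μM in 10 mM phosphate, pH 7.4. Functionalized peptide (final 3 μM) or methylene blue (final 1 μM) added. Irradiated 30 min with 730 nm LED (14 mW) at room temperature. Then 50 mM DTT reduction (37 °C, 0.5 h), Lys-C digestion (1/20 w/w, 37 °C, 2.5 h), ZipTip desalting, MALDI-TOF MS of fragments.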

[2] = biological target: Growth/differentiation factor 8 (Homo sapiens) (UniProt O14793); test: Photo-oxygenation of human recombinant Myostatin expressed in Escherichia coli cells assessed as oxygen adduct formation in myostatin peak fragment 55-78 at 3 uM measured after photoirradiation for 30 mins using LED by MALDI-TOF-MS analysis; in short: as §1
[3] = biological target: Growth/differentiation factor 8 (Homo sapiens) (UniProt O14793); test: Photo-oxygenation of human recombinant Myostatin expressed in Escherichia coli cells assessed as oxygen adduct formation in myostatin peak fragment 40-54 at 3 uM measured after photoirradiation for 30 mins using LED by MALDI-TOF-MS analysis; in short: as §1
[4] = biological target: Amyloid-beta precursor protein (Homo sapiens) (UniProt P05067); test: Photo-oxygenation of human Amyloid beta (1 to 42) assessed as oxygen adduct formation at 3 uM measured after photoirradiation for 30 mins using LED by MALDI-TOF-MS analysis
In short: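 Aβ1-42 formed in situ from isopeptide stock (250 μM in 0.1% TFA, ultracentrifuged), diluted to 20 μM in 10 mM phosphate, pH 7.4. Functionalized peptide (final 3 μM) or methylene blue (final 1 μM) added. Irradiated with 730 nm LED (14 mW, 3–5 cm) at room temperature. Reduced with 50 mM DTT (37 °C, 0.5 h), Lys-C digested (1/20 w/w, 37 °C, 2.5 h), desalted, analysed by MALDI-TOF MS.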

[5] = biological target: Growth/differentiation factor 8 (Homo sapiens) (UniProt O14793); test: Photo-oxygenation mediated inactivation of human recombinant Myostatin expressed in Escherichia coli cells assessed as residual activity at 3 nM photoirradiated for 30 mins using LED followed by incubation with luciferase reporter transfected HEK293 cells for 4 hrs by luciferase reporter gene assay; settings: time 4.5 hrs
In short: (§2)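 Myostatin (1 μM in 10 mM phosphate, pH 7.4, with or without peptide) diluted in serum-free DMEM to 0.6 nM, irradiated at 730 nm for 30 min, then added to HEK293 cells. Cells were transfected 24 h with SBE-luc2P reporter plus TK-Renilla control, then held 8 h in serum/phenol red-free DMEM. Exposure 4 h, PBS wash, dual-luciferase read-out. Triplicate, mean ± s.d. (n = 3), Tukey's test.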

[6] = biological target: Growth/differentiation factor 8 (Homo sapiens) (UniProt O14793); test: Inactivation of human recombinant Myostatin expressed in Escherichia coli cells at 3 nM incubated with luciferase reporter transfected HEK293 cells for 4 hrs by luciferase reporter gene assay
[7] = biological target: T1, Growth/differentiation factor 8 (Homo sapiens, UniProt O14793); test: Photo-oxygenation mediated inactivation of human recombinant Myostatin expressed in Escherichia coli cells photoirradiated for 30 mins using LED followed by incubation with luciferase reporter transfected HEK293 cells for 4 hrs by luciferase reporter gene assay; in short: as §2
T1 sequence (O14793 whole entry): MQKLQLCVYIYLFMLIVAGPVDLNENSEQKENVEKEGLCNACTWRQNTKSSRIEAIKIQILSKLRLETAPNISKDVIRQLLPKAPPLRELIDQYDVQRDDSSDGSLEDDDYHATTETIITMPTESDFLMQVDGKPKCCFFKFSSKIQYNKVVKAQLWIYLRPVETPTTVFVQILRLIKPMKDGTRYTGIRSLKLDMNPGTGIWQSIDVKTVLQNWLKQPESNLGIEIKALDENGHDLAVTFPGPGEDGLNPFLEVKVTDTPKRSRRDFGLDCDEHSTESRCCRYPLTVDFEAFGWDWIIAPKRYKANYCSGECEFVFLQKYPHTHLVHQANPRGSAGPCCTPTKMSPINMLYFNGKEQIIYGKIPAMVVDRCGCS

[8] = test system: HEK293; test: Phototoxicity against human HEK293 cells assessed as reduction in cell viability at 3 uM photoirradiated for 30 mins using LED followed by incubation with compound for 24 hrs by WST-1 assay; format: toxicity, cell-based; settings: hek293, 24.5 h, time 1470 min
In short: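 HEK293 cells grown in DMEM with 10% FBS and non-essential amino acids at 37 °C, 5% CO2, seeded 2.0×10^4 cells/well. After 48 h, medium switched to serum- and phenol red-free DMEM containing 3 μM peptide or methylene blue. Cells irradiated with LED (λmax 730 nm, 30 min), then incubated 24 h. Viability read by WST-1; Student's t-test.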

[9] = test system: trypsin (Sus scrofa); test: Stability of the compound assessed as trypsin (porcine pancreas)-mediated drug degradation at 100 uM measured after 3 hrs by MALDI-TOF-MS analysis
[10] = test system: chymotrypsin (Bos taurus); test: Stability of the compound assessed as chymotrypsin (bovine pancreas)-mediated drug degradation at 100 uM measured after 3 hrs by MALDI-TOF-MS analysis

Amyloid-beta precursor protein (Homo sapiens), sequence (P05067 whole entry): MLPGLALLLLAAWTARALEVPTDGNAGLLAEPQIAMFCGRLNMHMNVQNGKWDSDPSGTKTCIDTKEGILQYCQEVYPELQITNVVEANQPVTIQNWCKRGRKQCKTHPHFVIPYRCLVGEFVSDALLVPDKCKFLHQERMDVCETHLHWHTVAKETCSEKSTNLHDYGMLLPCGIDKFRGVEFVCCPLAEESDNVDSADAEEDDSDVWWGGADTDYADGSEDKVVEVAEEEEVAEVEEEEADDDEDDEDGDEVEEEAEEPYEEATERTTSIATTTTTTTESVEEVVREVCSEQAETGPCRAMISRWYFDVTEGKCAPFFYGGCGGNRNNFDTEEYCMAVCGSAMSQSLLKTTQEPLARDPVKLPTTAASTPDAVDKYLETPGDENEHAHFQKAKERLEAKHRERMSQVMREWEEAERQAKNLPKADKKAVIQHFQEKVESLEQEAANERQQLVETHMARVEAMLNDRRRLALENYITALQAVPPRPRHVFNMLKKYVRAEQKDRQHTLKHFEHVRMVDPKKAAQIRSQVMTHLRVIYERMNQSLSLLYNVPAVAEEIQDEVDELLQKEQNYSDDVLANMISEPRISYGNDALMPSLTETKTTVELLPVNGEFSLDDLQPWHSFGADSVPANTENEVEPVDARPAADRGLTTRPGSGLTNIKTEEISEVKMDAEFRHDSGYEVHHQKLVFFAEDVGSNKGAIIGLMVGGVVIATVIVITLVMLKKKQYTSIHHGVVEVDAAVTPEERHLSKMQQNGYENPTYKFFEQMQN

Compound: CC[C@@H](C)[C@@H](NC(=O)[C@@H](CCCNC(=N)N)NC(=O)[C@@H](CCc1ccccc1)NC(=O)[C@H](NC(=O)[C@@H](CCCCN)NC(=O)[C@H](NC(=O)[C@@H](CCCNC(=N)N)NC(=O)[C@H](NC(=O)[C@@H](Cc1ccc2ccccc2c1)NC(=O)[C@@H](CCCNC(=N)N)NC(=O)[C@@H](CCCCN)NC(=O)[C@H](NC(=O)[C@@H](CCCNC(=N)N)NC(=O)[C@@H](CC(C)C)NC(=O)CCc1cn(CCN2CCCc3cc(/C=C/C4=C(Br)C(/C=C/c5cc6c7c(c5)CCCN7CCC6)=[O+][B-](F)(C(F)(F)F)O4)ccc32)nn1)C1CCCCC1)[C@H](C)CC)C1CCCCC1)[C@H](C)CC)C(=O)N[C@H](Cc1ccc(O)cc1)C(=O)N[C@H](CCc1ccccc1)C(N)=O (stereo not given in full)
- Activity [1]: Active
- Activity [2]: Active
- Activity [3]: inactive
- Activity [4]: inactive
- Activity [5]: 41%
- inhibition [6]: inactive
- IC50 [7]: 0.89 nM
- Activity [8]: Non-Toxic
- Stability [9]: Stable
- Stability [10]: Stable
